From ChEMBL document CHEMBL1129753, “N-terminus urea-substituted chemotactic peptides: new potent agonists and antagonists toward the neutrophil fMLF receptor” (J Med Chem, 1996)

Tests used:
fMet-Leu-Phe receptor [1] = molecular target: T1, fMet-Leu-Phe receptor (Homo sapiens, UniProt P21462); assay: Binding affinity towards fMLF receptor using human neutrophils
T1 sequence (P21462 whole entry): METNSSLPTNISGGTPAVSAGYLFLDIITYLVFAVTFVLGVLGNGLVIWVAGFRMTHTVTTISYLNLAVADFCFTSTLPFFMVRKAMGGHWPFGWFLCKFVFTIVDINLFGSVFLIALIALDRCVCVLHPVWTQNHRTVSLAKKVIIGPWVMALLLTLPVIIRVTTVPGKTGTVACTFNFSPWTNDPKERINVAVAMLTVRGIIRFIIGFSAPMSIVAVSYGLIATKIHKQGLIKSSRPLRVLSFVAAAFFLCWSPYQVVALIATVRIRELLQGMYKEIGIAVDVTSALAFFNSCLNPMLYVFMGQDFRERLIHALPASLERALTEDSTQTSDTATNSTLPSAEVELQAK
Procedure, shortened: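 Competition binding on human neutrophils: the peptide displaces tritiated fMLF from the fMLF receptor. Values are mean ± SE of 2–3 independent experiments.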

fMet-Leu-Phe receptor [2] = molecular target: T1, fMet-Leu-Phe receptor; assay: Agonistic activity was determined by measuring the ability to induce superoxide production(as measured by reduction of cytochrome C) using human neutrophils; NA= No activity at 30 uM; type: functional
Procedure, shortened: (§1)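 Human neutrophils; agonist read-out is superoxide generation induced by the peptide, followed as cytochrome C reduction. Values are mean ± SE of 2–3 independent experiments.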

fMet-Leu-Phe receptor [3] = molecular target: T1, fMet-Leu-Phe receptor; assay: Antagonistic activity was determined by measuring the ability to inhibit superoxide production (stimulated by fMLF) using human neutrophils; type: functional
Procedure, shortened: (§2)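 Human neutrophils stimulated with fMLF, with the peptide present. Antagonism is the inhibition of fMLF-driven superoxide production, read as cytochrome C reduction. Values are mean ± SE of 2–3 independent experiments.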

Homo sapiens [4] = species: Homo sapiens; assay: Antagonistic activity was determined by measuring the compound's ability to inhibit superoxide production (stimulated by fMLF) using human neutrophils; NA= No activity at 30 uM; type: functional, organism-based; procedure, shortened: as §2
fMet-Leu-Phe receptor [5] = molecular target: T1, fMet-Leu-Phe receptor; assay: Agonistic activity was determined by measuring the ability to induce superoxide production(as measured by reduction of cytochrome C) using human neutrophils; type: functional; procedure, shortened: as §1
[6] = Agonistic activity was determined by measuring the compound's ability to induce superoxide production(as measured by reduction of cytochrome C) using human neutrophils; type: functional; procedure, shortened: as §1
Homo sapiens [7] = species: Homo sapiens; assay: Agonistic activity was determined by measuring the compound's ability to induce superoxide production(as measured by reduction of cytochrome C) using human neutrophils; NA= No activity at 30 uM.; type: functional, organism-based; procedure, shortened: as §1

SMILES	IC50 (fMet-Leu-Phe receptor [1])	EC50 (fMet-Leu-Phe receptor [2])	IC50 (fMet-Leu-Phe receptor [3])	IC50 (Homo sapiens [4])	EC50 (fMet-Leu-Phe receptor [5])	EC50 [6]	EC50 (Homo sapiens [7])
CC(C)C[C@@H](NC(=O)[C@H](Cc1ccccc1)NC(=O)[C@@H](CC(C)C)NC(=O)[C@H](Cc1ccccc1)NC(=O)NC(C)C)C(=O)N[C@@H](Cc1ccccc1)C(=O)O	200 nM	Not Active	500 nM				
CC(C)C[C@@H](NC(=O)[C@H](Cc1ccccc1)NC(=O)[C@@H](CC(C)C)NC(=O)[C@H](Cc1ccccc1)NC(=O)NC12CC3CC(CC(C3)C1)C2)C(=O)N[C@@H](Cc1ccccc1)C(=O)O	20 nM	Not Active	300 nM				
Cc1cccc(NC(=O)N[C@@H](Cc2ccccc2)C(=O)N[C@H](CC(C)C)C(=O)N[C@@H](Cc2ccccc2)C(=O)N[C@H](CC(C)C)C(=O)N[C@@H](Cc2ccccc2)C(=O)O)c1	200 nM	Not Active	20 nM				
CSCC[C@H](NC(=O)Nc1ccc(C)cc1)C(=O)N[C@@H](CC(C)C)C(=O)N[C@@H](Cc1ccccc1)C(=O)O	2 nM			Not Active	2 nM		
CSCC[C@H](NC(=O)NC(C)(C)C)C(=O)N[C@@H](CC(C)C)C(=O)N[C@@H](Cc1ccccc1)C(=O)O	3000 nM	Not Active	2000 nM				
CCCNC(=O)N[C@@H](CCSC)C(=O)N[C@@H](CC(C)C)C(=O)N[C@@H](Cc1ccccc1)C(=O)O	2000 nM	Not Active	3000 nM				
CSCC[C@H](NC(=O)NC(C)C)C(=O)N[C@@H](CC(C)C)C(=O)N[C@@H](Cc1ccccc1)C(=O)O	2000 nM		5000 nM				
CSCC[C@H](NC(=O)NC12CC3CC(CC(C3)C1)C2)C(=O)N[C@@H](CC(C)C)C(=O)N[C@@H](Cc1ccccc1)C(=O)O	900 nM		2000 nM				
CSCC[C@H](NC(=O)NCC(C)C)C(=O)N[C@@H](CC(C)C)C(=O)N[C@@H](Cc1ccccc1)C(=O)O	1000 nM	Not Active	4000 nM				
C=C(C)NC(=O)N[C@@H](CCSC)C(=O)N[C@@H](CC(C)C)C(=O)N[C@@H](Cc1ccccc1)C(=O)O	300 nM					400 nM	
CSCC[C@H](NC(N)=O)C(=O)N[C@@H](CC(C)C)C(=O)N[C@@H](Cc1ccccc1)C(=O)O	2000 nM				3000 nM		
COc1ccc(NC(=O)N[C@@H](CCSC)C(=O)N[C@@H](CC(C)C)C(=O)NC(Cc2ccccc2)C(=O)O)cc1 (stereo not given in full)	2 nM			Not Active	1 nM		
CNC(=O)N[C@@H](CCSC)C(=O)N[C@@H](CC(C)C)C(=O)N[C@@H](Cc1ccccc1)C(=O)O	3000 nM	Not Active	2000 nM				
CSCC[C@H](NC(=O)Nc1cccc(C)c1)C(=O)N[C@@H](CC(C)C)C(=O)N[C@@H](Cc1ccccc1)C(=O)O	100 nM		1600 nM		900 nM		
CSCC[C@H](NC(=O)Nc1ccccc1)C(=O)N[C@@H](CC(C)C)C(=O)N[C@@H](Cc1ccccc1)C(=O)O	30 nM			Not Active	40 nM		
CC(C)C[C@@H](NC(=O)[C@H](Cc1ccccc1)NC(=O)[C@@H](CC(C)C)NC(=O)[C@H](Cc1ccccc1)NC(=O)Nc1ccccc1)C(=O)N[C@@H](Cc1ccccc1)C(=O)O	50 nM	Not Active	500 nM				
CC(C)C[C@@H](NC(=O)[C@H](Cc1ccccc1)NC(=O)[C@@H](CC(C)C)NC(=O)[C@H](Cc1ccccc1)NC(N)=O)C(=O)N[C@@H](Cc1ccccc1)C(=O)O	800 nM		100 nM				Not Active
CSCC[C@H](NC(=O)NCc1ccccc1)C(=O)N[C@@H](CC(C)C)C(=O)N[C@@H](Cc1ccccc1)C(=O)O	800 nM		600 nM				
CCCCNC(=O)N[C@@H](CCSC)C(=O)N[C@@H](CC(C)C)C(=O)N[C@@H](Cc1ccccc1)C(=O)O	300 nM				300 nM		
CSCC[C@H](NC(=O)Nc1ccc(Cl)cc1)C(=O)N[C@@H](CC(C)C)C(=O)N[C@@H](Cc1ccccc1)C(=O)O	2 nM			Not Active	1 nM		
CCNC(=O)N[C@@H](CCSC)C(=O)N[C@@H](CC(C)C)C(=O)N[C@@H](Cc1ccccc1)C(=O)O	1000 nM	Not Active	3000 nM				
CCCCNC(=O)N[C@@H](Cc1ccccc1)C(=O)N[C@H](CC(C)C)C(=O)N[C@@H](Cc1ccccc1)C(=O)N[C@H](CC(C)C)C(=O)N[C@@H](Cc1ccccc1)C(=O)O	300 nM	Not Active	600 nM				
